This note sets out measurements from ChEMBL document CHEMBL1129987, “Structure-based design of nonpeptidic HIV protease inhibitors: the sulfonamide-substituted cyclooctylpyramones” (J Med Chem, 1997).

Data set [1] in a line: Total plasma clearance value was obtained after intravenous administration of 1.8 mg/kg of drug in male Beagle dogs. Format: ADME, organism-based, Canis lupus familiaris. Details: dose 1.8 mg/kg, route intravenous. The following applies: dog.
Data set [2] in a line: Maximum concentration was measured after peroral administration of 10 mg/kg of drug in male Beagle dogs. The following applies: dog, in vivo, po. Format: ADME, organism-based, Canis lupus familiaris. The arrangement: dose 10 mg/kg, route oral. The method in brief:
(§1)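 Male beagle dogs received a 10 mg/kg oral dose. tmax is reported as a range. Bioavailability was calculated as %F = (AUCpo/AUCiv) × (doseiv/dosepo) against a separate iv study. Values are mean ± SD, n = 3.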

The nature of data set [3]: Total plasma clearance value was obtained after intravenous administration of 2.7 mg/kg of drug in male Dawley rats. Format: ADME, organism-based. The following applies: Sprague-Dawley, rat. Details: dose 2.7 mg/kg, route intravenous.
The nature of data set [4]: Maximum time taken by the drug to reach peak concentration after peroral administration of 5.2 mg/kg of drug male in Dawley rats. Format: ADME, organism-based. The arrangement: dose 5.2 mg/kg, route oral. The following applies: Sprague-Dawley, rat, in vivo, po.
Data set [5] can be described thus: Oral bioavailability in rat (Sprague-Dawley) (male) (dose 5.2 mg/kg p.o.). Format: ADME, organism-based. The following applies: in vivo.
A short description of data set [6]: Half-life was measured after intravenous administration of 1.8 mg/kg of drug in male Beagle dogs. Format: ADME, organism-based, Canis lupus familiaris. The following applies: dog, in vivo. The arrangement: dose 1.8 mg/kg, route intravenous.
A short description of data set [7]: Apparent volume of distribution was obtained after intravenous administration of 2.7 mg/kg of drug in male Dawley rats. The class given is ADME, organism-based. Details: dose 2.7 mg/kg, route intravenous. The following applies: Sprague-Dawley, rat, in vivo, read-out: Vss.
A short description of data set [8]: Maximum time taken by the drug to reach peak concentration after peroral administration of 10 mg/kg of drug male in male Beagle dogs. Details: dose 10 mg/kg, route oral. The class given is ADME, organism-based, Canis lupus familiaris. The following applies: dog, in vivo, po. The method in brief:
as §1

Data set [9] relates to Human immunodeficiency virus 1. Description: Antiviral activity in HIV-1 infected H9 cells. The following applies: Human immunodeficiency virus 1, H9; read-out: ED50 (the source's name). Format: functional. The gist of the method: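 H9 cells infected with HIV-1 IIIB at MOI about 0.005, spun down (200g, 10 min), resuspended at 8 × 10^5 cells/mL in RPMI Complete and mixed with compound; final DMSO 0.1%, triplicate per concentration. After 5 days at 37 °C in 5% CO2, supernatant p24 antigen was measured by ELISA. ED50 is the drug amount that reduces p24 by 50% versus DMSO drug-free controls.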

Data set [10] is described as follows: Half-life was measured after intravenous administration of 2.7 mg/kg of drug in male Dawley rats. Format: ADME, organism-based. Details: dose 2.7 mg/kg, route intravenous. The following applies: Sprague-Dawley, rat, in vivo.
A short description of data set [11]: Oral bioavailability in dog (Beagle) (male) (dose 10 mg/kg p.o.). Format: ADME, organism-based, Canis lupus familiaris. The following applies: in vivo. The method in brief:
as §1

Data set [12] can be described thus: Maximum concentration was measured after peroral administration of 5.2 mg/kg of drug in male Dawley rats. Format: ADME, organism-based. The following applies: Sprague-Dawley, rat, in vivo, po. The arrangement: dose 5.2 mg/kg, route oral.
The nature of data set [13]: Apparent volume of distribution was obtained after intravenous administration of 1.8 mg/kg of drug in male Beagle dogs. The class given is ADME, organism-based, Canis lupus familiaris. The arrangement: dose 1.8 mg/kg, route intravenous. The following applies: dog, in vivo, read-out: Vss.
For data set [14], the target named is Human immunodeficiency virus type 1 protease (Human immunodeficiency virus 1, UniProt Q72874). Description: Binding affinity against HIV-1 protease.
The nature of data set [15]: Median cell culture toxic dose was evaluated against H9 cell line. The class given is ADME, cell-based. The following applies: human, H9 cells; read-out: CCTD50.
Data set [16] concerns Rattus norvegicus. Description: Total plasma clearance value was obtained after intravenous administration of […] mg/kg of drug in male Dawley rats. The following applies: in vivo, 2.8 mg/kg. The class given is ADME, organism-based.
For data set [17], the system named is Rattus norvegicus. Description: Half-life was measured after intravenous administration of […] mg/kg of drug in male Dawley rats. Format: ADME, organism-based. The following applies: in vivo, 2.8 mg/kg.
Data set [18] relates to Rattus norvegicus. Description: Apparent volume of distribution was obtained after intravenous administration of 2.8 mg/kg of drug in male Dawley rats. The class given is ADME, organism-based. Details: dose 2.8 mg/kg, route intravenous. The following applies: in vivo.
Data set [19] can be described thus: Maximum time taken by the drug to reach peak concentration after peroral administration of 5.2 mg/kg of drug in male Dawley rats. The arrangement: dose 5.2 mg/kg, route oral. The following applies: Sprague-Dawley, rat, in vivo, po. Format: ADME, organism-based.
Data set [20] in a line: Maximum concentration was measured after peroral administration of 5.0 mg/kg of drug in male Dawley rats. The class given is ADME, organism-based. Details: dose 5 mg/kg, route oral. The following applies: Sprague-Dawley, rat, in vivo, po.
Data set [21] is described as follows: Apparent volume of distribution was obtained after intravenous administration of 2.5 mg/kg of drug in male Dawley rats. The class given is ADME, organism-based. The arrangement: dose 2.5 mg/kg, route intravenous. The following applies: Sprague-Dawley, rat, in vivo, read-out: Vss.
The nature of data set [22]: Half-life was measured after intravenous administration of 2.5 mg/kg of drug in male Dawley rats. Format: ADME, organism-based. Details: dose 2.5 mg/kg, route intravenous. The following applies: Sprague-Dawley, rat, in vivo.
Data set [23] in a line: Maximum time taken by the drug to reach peak concentration after peroral administration of 5.0 mg/kg of drug in male Dawley rats. Format: ADME, organism-based. The arrangement: dose 5 mg/kg, route oral. The following applies: Sprague-Dawley, rat, in vivo, po.
A short description of data set [24]: Total plasma clearance value was obtained after intravenous administration of 2.5 mg/kg of drug in male Dawley rats. The class given is ADME, organism-based. The arrangement: dose 2.5 mg/kg, route intravenous. The following applies: Sprague-Dawley, rat.
The nature of data set [25]: Oral bioavailability in rat (Sprague-Dawley) (male) (dose 5 mg/kg). Format: ADME, organism-based. The following applies: in vivo.
In data set [26] the target is Human immunodeficiency virus type 1 protease (Human immunodeficiency virus 1) (UniProt Q72874). Description: Percentage inhibition against HIV-1 protease at 10 uM concentration of drug.
For data set [27] the target is unchanged. Description: Percentage inhibition against HIV-1 protease at 1.1 uM concentration of drug.
A short description of data set [28]: Apparent volume of distribution was obtained after intravenous administration of 2.6 mg/kg of drug in male Dawley rats. Details: dose 2.6 mg/kg, route intravenous. The following applies: Sprague-Dawley, rat, in vivo, read-out: Vss. Format: ADME, organism-based.
A short description of data set [29]: Half-life was measured after intravenous administration of 2.6 mg/kg of drug in male Dawley rats. The arrangement: dose 2.6 mg/kg, route intravenous. The following applies: Sprague-Dawley, rat, in vivo. The class given is ADME, organism-based.
A short description of data set [30]: Total plasma clearance value was obtained after intravenous administration of 2.6 mg/kg of drug in male Dawley rats. Format: ADME, organism-based. The arrangement: dose 2.6 mg/kg, route intravenous. The following applies: Sprague-Dawley, rat.
Data set [31] concerns the target Human immunodeficiency virus type 1 protease (Human immunodeficiency virus 1) (UniProt Q72874). Description: Percentage inhibition against HIV-1 protease at 3 uM concentration of drug.

Consider `O=c1c2c(oc(O)c1C(c1cccc(NS(=O)(=O)c3ccc(F)cc3)c1)C1CC1)CCCCCC2` (stereo unspecified), for which the clearance in data set [1] was 3.17 mL/min/kg; in data set [3], 0.717 mL/min/kg. Further, the Cmax in data set [2] stood at 61 µM; in [12], 31 µM. For the same compound, the Tmax in [4] stood at 15 min; in [8] it was 30 min. Further, the bioavailability stood at 50% in data set [5] and 107% in [11]. The half-life in data set [6] is 34.2 min; in data set [10], 372 min. Moreover, the Vd in [7] was found to be 0.16 L/kg; in [13] it was 0.08 L/kg. Further, in data set [9], the EC50 is 2000 nM. The compound further showed an inhibition constant (Ki) in [14] of 3.1 nM. In [15], the CC50 worked out at 68000 nM.
For `O=c1c2c(oc(O)c1[C@@H](c1cccc(NS(=O)(=O)c3ccc(F)cc3)c1)C1CC1)CCCCCC2`, the CL in data set [16] came to 0.067 mL/min/kg. In addition, in data set [5], the bioavailability amounted to 53%. In data set [17], this compound returned a T1/2 of 360 min. Further, in data set [9], the EC50 was more than 10000 nM. The Vss in [18] was 0.15 L/kg. Also, the Cmax in data set [12] stood at 24 µM. Besides, the time of peak concentration (Tmax) in data set [19] was determined as 15 min. In data set [14], this compound displayed a Ki of 2.1 nM. Besides, the CC50 in [15] is more than 30000 nM.
`Cn1cnc(S(=O)(=O)Nc2cccc([C@@H](c3c(O)c4c(oc3=O)CCCCCC4)C3CC3)c2)c1`: the peak level in [20] (Cmax) was 0.64 µM. For the same compound, in data set [9], the EC50 is 2100 nM. Moreover, the Vd in data set [21] amounted to 0.2 L/kg. Moreover, in data set [22], the half-life is 144 min. Besides, the Tmax in data set [23] was 15 min. Also, the clearance in data set [24] is 4.67 mL/min/kg. The Ki in data set [14] came to 0.045 nM. For the same compound, the bioavailability in data set [25] turned out to be 15%. Besides, the CC50 in [15] is more than 30000 nM.
Turning to `O=c1c2c(oc(O)c1C(c1cccc(N(Cc3ccccc3)S(=O)(=O)c3ccccc3)c1)C1CC1)CCCCCC2` (stereo unspecified), the inhibition in [26] and in [27] was less than 10% throughout.
Regarding `O=c1c2c(oc(O)c1C(c1cccc(N(CC3CC3)S(=O)(=O)c3ccccc3)c1)C1CC1)CCCCCC2` (stereo unspecified), in data set [27], the inhibition is less than 10%.
As for `N#Cc1ccc(S(=O)(=O)Nc2cccc([C@H](c3c(O)oc4c(c3=O)CCCCCC4)C3CC3)c2)cc1`, in data set [20], the Cmax came out at 13 µM. Moreover, in [9], the EC50 amounted to 8300 nM. Also, in [23], the time of peak concentration (Tmax) worked out at 15 min. Besides, the Vd in data set [28] worked out at 0.15 L/kg. The half-life in [29] was 450 min. This compound also gave a clearance in data set [30] of 0.933 mL/min/kg. For the same compound, the bioavailability in data set [25] turned out to be 31%. Moreover, the CC50 in data set [15] is more than 30000 nM.
As for `O=c1c2c(oc(O)c1C(c1cccc(N(CCc3ccccc3)S(=O)(=O)c3ccccc3)c1)C1CC1)CCCCCC2` (stereo unspecified), the inhibition in data set [31] and in data set [27] was less than 10% in each case.
Regarding `CC(C)N(c1cccc(C(c2c(O)c3c(oc2=O)CCCCCC3)C2CC2)c1)S(=O)(=O)c1ccccc1` (stereo unspecified), the inhibition in data set [27] is less than 10%.
For `O=c1c2c(oc(O)c1[C@H](c1cccc(NS(=O)(=O)c3cccc4cccnc34)c1)C1CC1)CCCCCC2`, the Cmax in [20] amounted to 6.2 µM. The EC50 in data set [9] was 1300 nM. Besides, the Vd in [21] was found to be 0.15 L/kg. In data set [22], this compound showed a half-life of 108 min. Besides, the time of peak concentration (Tmax) in data set [23] is 15 min. Besides, in data set [24], the clearance was 2.83 mL/min/kg. Moreover, the affinity in data set [14] corresponds to a Ki of 0.4 nM. The bioavailability in data set [25] was 34%. In addition, in data set [15], the CC50 is more than 30000 nM.
